Read-outs that look alike come from different tables or passages of the source. Marks after values point to notes of the source that are not given here.

The subject of data set [1] is healthy volunteers. The data set is described as follows: Thorough QT/QTc study part 2: Holter ECG, Fridericia-corrected QT interval. The data set is classed as in vivo, human. To be noted: for Mean difference vs. placebo (90% CI), msec ddQTcF: MOX 400 mg (C–D); for Mean change from baseline, msec ddQTcF: MOX 400 mg single dose (C). Put shortly:
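Healthy subjects, randomized four-period crossover with 10-day washouts, fed: oral fostemsavir 1,200 mg q.d. or 2,400 mg b.i.d. for 7 days, placebo b.i.d., or single moxifloxacin 400 mg on day 7. Triplicate ECGs from 24-h Holter, read centrally. Baseline is the mean of day-1 predose readings; readings 0.5–22.25 h post-dose on day 7. Linear mixed model gives 90% CI; bound 10 msec; assay sensitivity >5 msec at 2–4 h.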

The next data set has as its system dog. To be noted: nonclinical assessment of fostemsavir or TMR ref unpublished data; cited from earlier work.
For data set [2] the following is noted: cited from earlier work.
For data set [3] the following is noted: cited from earlier work. The source holds these as a separate data set.
The conditions of data set [4]: cited from earlier work. The source holds these as a separate data set.
Data set [5] concerns healthy volunteers. Also on record: species or system human. To be noted: final linear concentration‐ddQTcF model.
The conditions of data set [6]: heavily treatment‐experienced HIV‐1 infected patients, fostemsavir 600 mg b.i.d., BRIGHTE (NCT02362503) ref 22; cited from earlier work.
For data set [7] the following is noted: cited from earlier work. This is another data set of the same source.
The subject of another data set is QTc interval. To be noted: cited from earlier work.
The conditions of data set [8]: ritonavir 100 mg (q.d. or b.i.d.) ref 18, 21; cited from earlier work.

`COc1c(N2C[C@@H]3CCCN[C@@H]3C2)c(F)cc2c(=O)c(C(=O)O)cn(C3CC3)c12` [MOX, moxifloxacin, reference compound]: the “Mean difference vs. placebo (90% CI), msec ddQTcF” value is given as 0.42 (–1.73, 2.58) msec with healthy volunteers [1] (day 7, 0.5 hour); 2.95 (0.80, 5.10) msec in the data set with healthy volunteers [1] (day 7, 1 hour); 8.69 (6.57, 10.82)^a msec with healthy volunteers [1] (day 7, 2 hour); 10.43 (8.32, 12.54)^b msec in the data set on healthy volunteers [1] (day 7, 3 hour); 10.33 (8.22, 12.44)^c msec in the data set with healthy volunteers [1] (day 7, 4 hour); 8.83 (6.72, 10.94) msec in the data set with healthy volunteers [1] (day 7, 5 hour). Besides, the “Mean difference vs. placebo (90% CI), msec ddQTcF” value was 7.98 (5.87, 10.09) msec in the data set on healthy volunteers [1] (day 7, 6 hour); 8.05 (5.94, 10.17) msec in the data set on healthy volunteers [1] (day 7, 8 hour); 8.96 (6.85, 11.07) msec with healthy volunteers [1] (day 7, 10 hour); 8.75 (6.64, 10.86) msec with healthy volunteers [1] (day 7, 11.5 hour); 7.55 (5.44, 9.66) msec with healthy volunteers [1] (day 7, 14 hour); 5.64 (3.52, 7.75) msec with healthy volunteers [1] (day 7, 15 hour). Further, the “Mean difference vs. placebo (90% CI), msec ddQTcF” value is 6.92 (4.81, 9.03) msec in the data set with healthy volunteers [1] (day 7, 16 hour) and 6.19 (4.08, 8.30) msec in the data set with healthy volunteers [1] (day 7, 22.25 hour). The “Mean change from baseline, msec ddQTcF” value was “–7.12 msec” with healthy volunteers [1] (day 7, 0.5 hour); “–4.82 msec” in the data set with healthy volunteers [1] (day 7, 1 hour); “–1.93 msec” in the data set on healthy volunteers [1] (day 7, 2 hour); 0.40 ms in the data set on healthy volunteers [1] (day 7, 3 hour); 3.30 ms with healthy volunteers [1] (day 7, 4 hour); 4.16 ms with healthy volunteers [1] (day 7, 5 hour). Further, the “Mean change from baseline, msec ddQTcF” value was “–0.81 msec” in the data set on healthy volunteers [1] (day 7, 6 hour); “–0.74 msec” in the data set with healthy volunteers [1] (day 7, 8 hour); 5.78 ms with healthy volunteers [1] (day 7, 10 hour); 1.83 ms in the data set with healthy volunteers [1] (day 7, 11.5 hour); 0.60 ms in the data set with healthy volunteers [1] (day 7, 14 hour); 1.49 ms with healthy volunteers [1] (day 7, 15 hour). Moreover, the “Mean change from baseline, msec ddQTcF” value in the data set with healthy volunteers [1] (day 7, 16 hour) is 5.41 ms; in the data set on healthy volunteers [1] (day 7, 22.25 hour), 2.73 ms. Besides, in the data set on healthy volunteers [1] (moxifloxacin 400 mg, at 2, 3, and 4 hours), the “lower bound of multiplicity‐adjusted 90% CI of ddQTcF (assay sensitivity)” value is recorded as “above 5 msec”.
On to `COc1cnc(-n2cnc(C)n2)c2[nH]cc(C(=O)C(=O)N3CCN(C(=O)c4ccccc4)CC3)c12` [TMR, temsavir], for which the “maximum observed TMR concentrations indicating cardiovascular liability” value in the data set on dog is ≥ 3,600 ng/mL. The membrane permeability result in [2] is “good”. The “effect of renal impairment on Cmax” value in [3] was “no effect”. Further, the “influence of hepatic impairment on Cmax” value in data set [4] is recorded as under 1.72 fold. In addition, in the data set on healthy volunteers [5], the “Intercept θ1, bootstrap parameter estimate for n = 1,000 (90% CI)” value was “–0.727 (–2.500, 1.072) msec”; the “Intercept θ1, population mean estimate (% RSE)” value was “–0.783 (139) msec”; the “Slope θ2, bootstrap parameter estimate for n = 1,000 (90% CI)” value is 0.00126 (0.0011, 0.00142) msec per ng/mL TMR; the “Slope θ2, population mean estimate (% RSE)” value was 0.00126 (7.9) msec per ng/mL TMR. Besides, in data set [6], the “geometric mean TMR peak plasma concentration (Cmax)” value is recorded as 1,770 ng/mL. Moreover, the “relationship of ddQTcF with plasma TMR concentration” value in the data set with healthy volunteers [1] (graphical assessment, part 2 data) is listed as “positive linear relationship”.
For the molecule `CC(C)c1nc(CN(C)C(=O)N[C@@H](CCN2CCOCC2)C(=O)N[C@H](CC[C@H](Cc2ccccc2)NC(=O)OCc2cncs2)Cc2ccccc2)cs1` [cobicistat], the “increase in Cmax compared to without concomitant cobicistat” value in [7] (coadministration with cobicistat ref 21, 22) is 1.71 fold. Also, the “increase in TMR plasma Cmax” value in data set [7] (cobicistat 150 mg q.d. ref 18, 21) was 71%.
`Cc1cc(/C=C/C#N)cc(C)c1Nc1ccnc(Nc2ccc(C#N)cc2)n1` [rilpivirine]: the “QTc prolongation, one‐sided 95% CI upper bound” value is 15.3 ms in the data set with QTc interval (supratherapeutic dose 75 mg ref 11) and 8.2 ms with QTc interval (therapeutic dose 25 mg ref 11).
On to `CC(C)c1nc(CN(C)C(=O)N[C@H](C(=O)N[C@@H](Cc2ccccc2)C[C@H](O)[C@H](Cc2ccccc2)NC(=O)OCc2cncs2)C(C)C)cs1` [ritonavir], for which the “increase in TMR plasma Cmax” value in data set [8] was 45–53%.

The values above are taken from PMC7359933 (Clinical and Translational Science, 2020).
